# From ChEMBL document CHEMBL1152534, “Synthesis of oxalamide and triazine derivatives as a novel class of hybrid 4-aminoquinoline with potent antiplasmodial activity” (Bioorg Med Chem, 2009)
# Test system: Plasmodium falciparum
# Assay: Antimalarial activity against chloroquine-sensitive Plasmodium falciparum 3D7 […] after 72 hrs by twofold serial dilution method
# Assay type: functional, organism-based
# Settings: Plasmodium falciparum, 3D7, Vero, 72 h; read-out: IC50; call rule not given here
# Procedure, shortened: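 P. falciparum 3D7 erythrocyte culture, 2.5% cell suspension at 0.5% parasitaemia. Compounds were twofold serially diluted from 500 ng/mL (seven concentrations) in duplicate wells and incubated 72 h. Lysis buffer with SYBR Green I (Tris pH 7.5, EDTA, saponin, Triton X-100) was added, followed by 1 h at room temperature and a fluorescence read. IC50 from non-linear regression dose–response curves.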
row,Structure (SMILES),IC50 [µg/mL]
1,O=C(NCCNc1ccnc2cc(Cl)ccc12)C(=O)NCCN1CCOCC1,0.0908
2,CCN(CC)CCNC(=O)C(=O)NCCCNc1ccnc2cc(Cl)ccc12,0.0156
3,CN(C)CCNc1nc(NCCNc2ccnc3cc(Cl)ccc23)nc(N2CCOCC2)n1,0.0394
4,Clc1ccc2c(NCCCNc3nc(NCCCN4CCOCC4)nc(N4CCCCC4)n3)ccnc2c1,0.00523
5,CCN(CC)CCNc1nc(NCCCNc2ccnc3cc(Cl)ccc23)nc(N2CCCCC2)n1,0.00897
6,CN1CCN(c2nc(NCCCNc3ccnc4cc(Cl)ccc34)nc(N3CCCCC3)n2)CC1,0.00913
7,O=C(NCCCN1CCOCC1)C(=O)N1CCN(CCNc2ccnc3cc(Cl)ccc23)CC1,0.0408
8,CN1CCN(c2nc(NCCNc3ccnc4cc(Cl)ccc34)nc(N3CCOCC3)n2)CC1,0.01
9,Clc1ccc2c(NCCCNc3nc(NCCCN4CCOCC4)nc(N4CCOCC4)n3)ccnc2c1,0.0521

# Same assay, conditions: vero
row,Structure (SMILES),IC50
1,Cn1cc(C(=O)C(=O)N2CCN(c3ccnc4cc(Cl)ccc34)CC2)c2ccccc21,Not Active
2,CN(C)CCNC(=O)C(=O)N1CCN(c2ccnc3cc(Cl)ccc23)CC1,Not Active
3,Cc1ccc(S(=O)(=O)n2cc(C(=O)C(=O)N3CCN(CCNc4ccnc5cc(Cl)ccc45)CC3)c3ccccc32)cc1,Not Active
4,O=C(C(=O)N1CCN(CCNc2ccnc3cc(Cl)ccc23)CC1)c1c[nH]c2ccccc12,Not Active
5,O=C(NCCN1CCOCC1)C(=O)N1CCN(c2ccnc3cc(Cl)ccc23)CC1,Not Active
6,O=C(C(=O)N1CCN(c2ccnc3cc(Cl)ccc23)CC1)c1c[nH]c2ccccc12,Not Active
7,O=C(NCCCN1CCOCC1)C(=O)N1CCN(c2ccnc3cc(Cl)ccc23)CC1,Not Active
8,CC(C)(C)NC(=O)C(=O)N1CCN(c2ccnc3cc(Cl)ccc23)CC1,Not Active
9,CC(C)(C)NC(=O)C(=O)N1CCN(CCNc2ccnc3cc(Cl)ccc23)CC1,Not Active
10,Cn1cc(C(=O)C(=O)N2CCN(CCNc3ccnc4cc(Cl)ccc34)CC2)c2ccccc21,Not Active
11,Clc1ccc2c(NCCNc3nc(NCCN4CCOCC4)nc(N4CCCCC4)n3)ccnc2c1,Not Active
12,CCCCNC(=O)C(=O)N1CCN(c2ccnc3cc(Cl)ccc23)CC1,Not Active
13,CCCCNC(=O)C(=O)N1CCN(CCNc2ccnc3cc(Cl)ccc23)CC1,Not Active
14,Cc1ccc(S(=O)(=O)n2cc(C(=O)C(=O)N3CCN(c4ccnc5cc(Cl)ccc45)CC3)c3ccccc32)cc1,Not Active
15,Clc1ccc2c(NCCCNc3nc(NCCN4CCOCC4)nc(N4CCCCC4)n3)ccnc2c1,Not Active

# Test system: not listed separately
# Assay: Selectivity index, ratio of CC50 for african green monkey (Cercopithecus aethiops) Vero cells to IC50 for chloroquine-sensitive Plasmodium falciparum 3D7
# Assay type: functional
# Settings: not given
# Procedure, shortened: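 SI is Vero CC50 divided by the antiplasmodial IC50. For CC50, Vero (C-1008) cells at 1 × 10⁴ cells/well were exposed to varying compound concentrations for 72 h with an MTT read-out. CC50 is the concentration killing 50% of cells.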
row,Structure (SMILES),Ratio CC50/IC50
1,O=C(NCCNc1ccnc2cc(Cl)ccc12)C(=O)NCCN1CCOCC1,567.43
2,CCN(CC)CCNC(=O)C(=O)NCCCNc1ccnc2cc(Cl)ccc12,232.99
3,CN(C)CCNc1nc(NCCNc2ccnc3cc(Cl)ccc23)nc(N2CCOCC2)n1,1291.71
4,Clc1ccc2c(NCCCNc3nc(NCCCN4CCOCC4)nc(N4CCCCC4)n3)ccnc2c1,860.41
5,CCN(CC)CCNc1nc(NCCCNc2ccnc3cc(Cl)ccc23)nc(N2CCCCC2)n1,1011.15
6,CN1CCN(c2nc(NCCCNc3ccnc4cc(Cl)ccc34)nc(N3CCCCC3)n2)CC1,530.2
7,O=C(NCCCN1CCOCC1)C(=O)N1CCN(CCNc2ccnc3cc(Cl)ccc23)CC1,1221.84
8,CN1CCN(c2nc(NCCNc3ccnc4cc(Cl)ccc34)nc(N3CCOCC3)n2)CC1,4692.08
9,Clc1ccc2c(NCCCNc3nc(NCCCN4CCOCC4)nc(N4CCOCC4)n3)ccnc2c1,706.15

# Test system: Plasmodium yoelii
# Assay: Antiplasmodial activity against Plasmodium yoelii infected in Swiss mice (Mus musculus) erythrocytes assessed as inhibition of beta-hematin formation after 16 hrs by fluorescence assay
# Assay type: functional, organism-based
# Settings: Plasmodium yoelii, 16 h; in the assay text read “absorbance measurement at 400 nm” for “fluorescence assay”
# Procedure, shortened: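 Plasma came from P. yoelii-infected mouse blood at about 50% parasitemia, collected in citrate and centrifuged. The mix held 100 mM sodium acetate pH 5.1, 50 µL plasma and 100 µM hemin substrate in 1.0 mL, run in triplicate at 37 °C for 16 h with shaking. The pellet was dissolved in Tris-HCl pH 7.4 with 2.5% SDS. Absorbance at 400 nm; IC50 by non-linear regression.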
row,Structure (SMILES),IC50 [µg/mL]
1,CCN(CC)CCCC(C)Nc1ccnc2cc(Cl)ccc12 (stereo unspecified) [CHLOROQUINE],4.87
2,O=C(NCCNc1ccnc2cc(Cl)ccc12)C(=O)NCCN1CCOCC1,6.87
3,CCN(CC)CCNC(=O)C(=O)NCCCNc1ccnc2cc(Cl)ccc12,7.99
4,CN(C)CCNc1nc(NCCNc2ccnc3cc(Cl)ccc23)nc(N2CCOCC2)n1,8.1
5,Clc1ccc2c(NCCCNc3nc(NCCCN4CCOCC4)nc(N4CCCCC4)n3)ccnc2c1,7.54
6,CCN(CC)CCNc1nc(NCCCNc2ccnc3cc(Cl)ccc23)nc(N2CCCCC2)n1,7.45
7,CN1CCN(c2nc(NCCCNc3ccnc4cc(Cl)ccc34)nc(N3CCCCC3)n2)CC1,7.45
8,CN1CCN(c2nc(NCCNc3ccnc4cc(Cl)ccc34)nc(N3CCOCC3)n2)CC1,6.19
9,Clc1ccc2c(NCCCNc3nc(NCCCN4CCOCC4)nc(N4CCOCC4)n3)ccnc2c1,8.6

# Same assay, conditions: in the assay text read “absorbance measurement at 400 nm” for “fluorescence assay”
row,Structure (SMILES),IC50
1,O=C(NCCCN1CCOCC1)C(=O)N1CCN(CCNc2ccnc3cc(Cl)ccc23)CC1,Not Active

# Test system: Plasmodium yoelii
# Assay: Antimalarial activity against chloroquine-resistant Plasmodium yoelii N67 infected in Swiss mice (Mus musculus) assessed as inhibition of parasitaemia at 50 mg/kg, intraperitoneally administered daily for 4 days measured on day 4 post-infection
# Assay type: functional
# Settings: not given
# Procedure, shortened: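 Swiss mice were inoculated with 1 × 10⁶ P. yoelii N-67 parasitized RBC on day 0. Groups of five received compound as an aqueous suspension with a few drops of Tween 80, at 50 mg/kg/day intraperitoneally once daily from day 0 to 3. Parasitaemia was read from thin smears on day 4, with group-mean percent suppression against untreated controls.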
row,Structure (SMILES),Activity
1,Clc1ccc2c(NCCCNc3nc(NCCCN4CCOCC4)nc(N4CCCCC4)n3)ccnc2c1,Toxic
2,CN1CCN(c2nc(NCCNc3ccnc4cc(Cl)ccc34)nc(N3CCOCC3)n2)CC1,Toxic

# Test system: Plasmodium yoelii
# Assay: Antimalarial activity against chloroquine-resistant Plasmodium yoelii N67 infected in Swiss mice (Mus musculus) assessed as inhibition of parasitaemia at 10 mg/kg, perorally administered for 4 days measured on day 4 post-infection
# Assay type: functional
# Settings: N67, 96 h, route oral
# Procedure, shortened: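 Swiss mice were inoculated with 1 × 10⁶ P. yoelii N-67 parasitized RBC on day 0. Groups of five were dosed with chloroquine orally at 10 mg/kg once daily from day 0 to 3. Parasitaemia was read from thin blood smears on day 4, and percent suppression was calculated from the group mean against untreated controls.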
row,Structure (SMILES),inhibition in vivo at 10 mg/kg [%]
1,CCN(CC)CCCC(C)Nc1ccnc2cc(Cl)ccc12 (stereo unspecified) [CHLOROQUINE],99
